In ChEMBL document CHEMBL4715912, “Discovery of a novel series of indolinylpyrimidine-based GPR119 agonists: Elimination of ether-a-go-go-related gene liability using a hydrogen bond acceptor-focused approach” (Bioorg Med Chem, 2021):

Key:
hERG (KCNH2) [1] = target: T1, hERG (KCNH2) (Homo sapiens, UniProt Q12809); assay: (§1) Inhibition of human ERG expressed in CHO cells at 10 uM incubated for 5 mins by patch-clamp assay relative to control; type: cell-based; settings: CHO cells expressing human ERG
T1 sequence (Q12809 whole entry): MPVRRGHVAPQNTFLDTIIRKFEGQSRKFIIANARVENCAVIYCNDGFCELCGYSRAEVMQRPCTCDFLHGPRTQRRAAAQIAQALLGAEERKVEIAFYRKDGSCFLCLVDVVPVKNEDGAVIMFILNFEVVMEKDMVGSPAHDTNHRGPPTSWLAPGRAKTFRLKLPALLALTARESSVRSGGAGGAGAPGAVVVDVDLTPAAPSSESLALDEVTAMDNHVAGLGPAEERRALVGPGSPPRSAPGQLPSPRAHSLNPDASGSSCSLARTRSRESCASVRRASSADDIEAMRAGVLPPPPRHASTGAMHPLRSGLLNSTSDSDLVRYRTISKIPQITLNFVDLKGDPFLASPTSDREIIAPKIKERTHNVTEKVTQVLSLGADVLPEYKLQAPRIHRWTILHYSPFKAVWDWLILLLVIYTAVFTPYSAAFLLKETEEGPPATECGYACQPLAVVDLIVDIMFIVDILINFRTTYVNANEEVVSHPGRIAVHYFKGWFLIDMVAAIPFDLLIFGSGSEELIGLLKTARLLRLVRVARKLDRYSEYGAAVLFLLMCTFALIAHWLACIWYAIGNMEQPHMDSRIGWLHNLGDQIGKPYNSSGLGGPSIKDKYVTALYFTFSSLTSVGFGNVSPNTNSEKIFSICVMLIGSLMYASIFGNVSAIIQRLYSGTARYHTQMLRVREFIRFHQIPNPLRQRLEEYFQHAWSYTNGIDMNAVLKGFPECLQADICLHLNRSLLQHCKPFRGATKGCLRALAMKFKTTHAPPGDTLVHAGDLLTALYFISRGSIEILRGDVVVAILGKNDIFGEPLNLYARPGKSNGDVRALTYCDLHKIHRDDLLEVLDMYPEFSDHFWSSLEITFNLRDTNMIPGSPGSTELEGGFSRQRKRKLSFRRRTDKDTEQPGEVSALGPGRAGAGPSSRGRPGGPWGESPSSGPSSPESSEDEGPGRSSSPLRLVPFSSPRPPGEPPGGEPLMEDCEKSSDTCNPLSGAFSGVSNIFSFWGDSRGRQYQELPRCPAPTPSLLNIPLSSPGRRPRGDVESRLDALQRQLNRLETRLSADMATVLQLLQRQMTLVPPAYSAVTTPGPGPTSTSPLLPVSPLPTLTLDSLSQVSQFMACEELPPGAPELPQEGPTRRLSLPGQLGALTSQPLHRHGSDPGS
Outline: (§2)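 hERG-expressing CHO cells grown at 32 °C, recorded by population patch clamp after amphotericin B perforation; PBS with Ca/Mg outside, KCl/EGTA/HEPES pH 7.3 inside. Holding −80 mV, step to 40 mV 2 s, then −50 mV 2 s; peak tail current before and after 5 min compound exposure. Percent inhibition = 100 − post/pre × 100; mean ± SD, n = 4.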

[2] = Total clearance in rat at 0.1 mg/kg, iv by LC/MS/MS analysis; type: ADME, organism-based; settings: in vivo
Outline: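 Cassette intravenous dosing at 0.1 mg/kg to non-fasted animals. Plasma taken from blood samples, deproteinized and centrifuged, and compound levels in supernatant quantified by LC/MS/MS.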

[3] = Intrinsic clearance in human liver microsomes at 1 uM measured after 15 to 30 mins in presence of NADPH generating system by LC/MS/MS analysis; type: ADME, Microsome; settings: time 15-30 min, read-out: CLH
Outline: (§3)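 Human or rat liver microsomes at 0.2 mg/mL protein in 50 mM potassium phosphate pH 7.4 with 1 µM compound; reaction started with NADPH-generating system (5 mM MgCl2, 5 mM glucose-6-phosphate, 0.5 mM β-NADP+, 1.5 units/mL G6PDH). Stopped with acetonitrile at 15 and 30 min, parent by LC/MS/MS; rate from concentration–time slope, expressed as µL/min/mg.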

[4] = target: T2, Glucose-dependent insulinotropic receptor (Homo sapiens, UniProt Q8TDV5); assay: Agonist activity at human GPR119 expressed in CHO cells co-expressing cyclic AMP response element incubated for 2 hrs by steady-glo luciferase assay; type: cell-based
T2 sequence (Q8TDV5 whole entry): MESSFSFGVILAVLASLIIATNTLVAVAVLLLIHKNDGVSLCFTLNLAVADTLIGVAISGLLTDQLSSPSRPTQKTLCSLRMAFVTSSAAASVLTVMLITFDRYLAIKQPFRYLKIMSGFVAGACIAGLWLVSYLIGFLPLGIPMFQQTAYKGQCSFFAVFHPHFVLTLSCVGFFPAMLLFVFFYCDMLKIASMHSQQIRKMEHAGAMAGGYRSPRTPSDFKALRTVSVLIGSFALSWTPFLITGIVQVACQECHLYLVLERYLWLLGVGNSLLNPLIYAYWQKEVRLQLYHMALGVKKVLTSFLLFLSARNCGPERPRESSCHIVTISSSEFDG
Outline: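 CHO cells stably expressing human GPR119, seeded at 10,000 cells/well in MEM α with 500 µg/mL Geneticin overnight, then exposed to graded compound concentrations in MEM α/20 mmol/L HEPES/0.1% BSA for 2 h. cAMP-driven luciferase read with Steady-Glo. Response normalized between vehicle and a 10 µM reference agonist; EC50 as mean of n = 2.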

[5] = Partition coefficient, logD between 1-octanol and pH 7.4 aqueous buffer by chromatographic analysis; type: physicochemical; settings: 1-octanol/pH 7.4 aqueous buffer
Outline: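 LogD at pH 7.4, octanol/aqueous buffer partition, estimated by a chromatographic method adapted from a published procedure.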

[6] = Intrinsic clearance in rat liver microsomes at 1 uM measured after 15 to 30 mins in presence of NADPH generating system by LC/MS/MS analysis; type: ADME, Microsome; settings: time 15-30 min, read-out: CLH; outline: as §3
hERG (KCNH2) [7] = target: T1, hERG (KCNH2); assay: Inhibition of human ERG expressed in CHO cells at 30 uM incubated for 5 mins by patch-clamp assay relative to control; type: cell-based; settings: CHO cells expressing human ERG; outline: as §2
[8] = target: Voltage-gated inwardly rectifying potassium channel KCNH2 (Homo sapiens, UniProt Q12809); assay: as §1; type: cell-based; settings: cho, 5 min, 10 µM; outline: as §2
Chain of Voltage-gated inwardly rectifying potassium channel KCNH2 (Q12809 whole entry): as the sequence (Q12809 whole entry) above

Structure (SMILES) | clearance [2] | microsomal CLint at 1 µM [3] | EC50 [4] | logD [5] | microsomal CLint at 1 µM [6] | inhibition at 5 min, 10 µM (hERG (KCNH2) [1]) | inhibition at 5 min, 30 µM (hERG (KCNH2) [7]) | inhibition (INH) [8]
CC(C)SC(=O)N1CCC(Oc2cc(N3CCc4cc(S(C)(=O)=O)ccc43)ncn2)CC1 | – | – | 3.2 nM | 3.6 | – | 89% | – | –
CC(C)c1noc(N2CCC(Oc3cc(N4CCc5cc(C6CCCCC6=O)ccc54)ncn3)CC2)n1 (racemic) | – | 78 µL/min/mg | 48 nM | 4.7 | 141 µL/min/mg | 13% | – | –
CC(C)SC(=O)N1CCC(Oc2cc(N3CCc4ccccc43)ncn2)CC1 | – | – | > 10000 nM | 5.3 | – | 14% | 16% | –
CCc1cnc(N2CCC(C(C)COC(=O)N3CCc4cc(S(C)(=O)=O)cc(F)c43)CC2)nc1 (centres undefined) | 47.7 mL/min/kg | 329 µL/min/mg | – | – | 365 µL/min/mg | 75% | – | –
CC(C)c1noc(N2CCC(Oc3cc(N4CCc5cc(N6CCCNS6(=O)=O)ccc54)ncn3)CC2)n1 | – | 79 µL/min/mg | 24 nM | 3.2 | 21 µL/min/mg | 20% | – | –
CC(C)c1noc(N2CCC(Oc3cc(N4CCc5cc(N6CCNCC6=O)ccc54)ncn3)CC2)n1 | – | – | 36 nM | 2.7 | 98 µL/min/mg | 15% | – | –
CC(C)c1noc(N2CCC(Oc3cc(N4CCc5cc(N6CCOCC6=O)ccc54)ncn3)CC2)n1 | – | 27 µL/min/mg | 15 nM | 3.1 | 46 µL/min/mg | 54% | – | –
CC(C)c1noc(N2CCC(Oc3cc(N4CCc5cc(N6CCCS6(=O)=O)ccc54)ncn3)CC2)n1 | – | 18 µL/min/mg | 9.7 nM | 3.2 | 1 µL/min/mg | 19% | – | –
CC(C)c1noc(N2CCC(Oc3cc(N4CCc5cc(N6CCCC6=O)ccc54)ncn3)CC2)n1 | – | – | 33 nM | 3.7 | 138 µL/min/mg | 20% | – | –
CC(C)c1noc(N2CCC(Oc3cc(N4CCc5cc(N6CCCC(O)C6=O)ccc54)ncn3)CC2)n1 (racemic) | – | – | 17 nM | 3.3 | 4 µL/min/mg | 20% | – | –
CC(C)OC(=O)N1CCC(Oc2cc(N3CCc4cc(S(C)(=O)=O)ccc43)ncn2)CC1 | – | – | – | – | – | 84% | – | –
CC(C)c1noc(N2CCC(Oc3cc(N4CCc5cc(N6CCC(O)CC6=O)ccc54)ncn3)CC2)n1 (racemic) | – | 4 µL/min/mg | 89 nM | 2.8 | 13 µL/min/mg | 18% | – | –
CC(C)c1noc(N2CCC(Oc3cc(N4CCc5cc(N6CC(O)CCC6=O)ccc54)ncn3)CC2)n1 (racemic) | – | 1 µL/min/mg | 90 nM | 2.6 | 7 µL/min/mg | 18% | – | –
CC(C)c1noc(N2CCC(Oc3cc(N4CCc5cc(N6CCC[C@@H](O)C6=O)ccc54)ncn3)CC2)n1 | 6.25 mL/min/kg | – | 25 nM | 3.3 | – | 23% | – | –
CC(C)c1noc(N2CCC(Oc3cc(N4CCc5cc(N6CCCCC6=O)ccc54)ncn3)CC2)n1 | – | – | 17 nM | 3.8 | 13 µL/min/mg | 31% | – | –

Continued, in another order:

clearance [2] | microsomal CLint at 1 µM [3] | EC50 [4] | logD [5] | microsomal CLint at 1 µM [6] | Structure (SMILES) | inhibition at 5 min, 10 µM (hERG (KCNH2) [1]) | inhibition at 5 min, 30 µM (hERG (KCNH2) [7]) | inhibition (INH) [8]
3.83 mL/min/kg | 69 µL/min/mg | – | – | – | CC(C)c1noc(N2CCC(Oc3cc(N4CCc5cc(S(C)(=O)=O)ccc54)ncn3)CC2)n1 | 106% | – | –
– | – | 9.7 nM | 3.3 | – | CC(C)SC(=O)N1CCC(Oc2cc(N3CCc4cc([S+]([O-])CCO)ccc43)ncn2)CC1 (stereo in doubt; form 2) | – | – | 101%
– | – | 14 nM | – | – | CC(C)SC(=O)N1CCC(Oc2cc(N3CCc4cc([S+]([O-])CCO)ccc43)ncn2)CC1 (racemic) | – | – | 95%
– | – | 48 nM | 2.7 | – | CC(C)c1noc(N2CCC(Oc3cc(N4CCc5cc([S+]([O-])CCO)ccc54)ncn3)CC2)n1 (racemic) | 107% | – | –
– | – | 41 nM | 2.7 | – | CC(C)c1noc(N2CCC(Oc3cc(N4CCc5cc(S(=O)(=O)CCO)ccc54)ncn3)CC2)n1 | 102% | – | –
– | – | 57 nM | – | – | CC(C)SC(=O)N1CCC(Oc2cc(N3CCc4cc([S+]([O-])CCO)ccc43)ncn2)CC1 (stereo in doubt; form 1) | – | – | 44%
– | 173 µL/min/mg | 75 nM | 3.7 | 17 µL/min/mg | CC(=O)N(C)c1ccc2c(c1)CCN2c1cc(OC2CCN(c3nc(C(C)C)no3)CC2)ncn1 | 66% | 108% | –
